Positions count from the first letter of the chain named. Where a SMILES comes first, the peptide text is derived from it. Where no end group is shown, it is not given here. [ ]: non-standard residue; d: D form. The star is where a group is joined. pY = N[C@@H](Cc1ccc(OP(=O)(O)O)cc1)C(=O)O; Cbz = O=C(OCc1ccccc1)*

Experiment [1] relates to HER2 level in HepG2 cells. The experiment can be described thus: EGF-induced HER2 degradation with proteasome inhibitor. It counts as cell-based. Conditions: 100 ng/ml EGF. The essentials: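 HepG2 cells are transfected with control vector or PTPN18, preincubated with MG-132, then exposed to EGF for a time course. HER2 is detected by western blot with a specific antibody and quantified.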

In experiment [2] the target is T1, PTPN18 (Homo sapiens, UniProt Q99952).
T1 sequence (Q99952 6-300): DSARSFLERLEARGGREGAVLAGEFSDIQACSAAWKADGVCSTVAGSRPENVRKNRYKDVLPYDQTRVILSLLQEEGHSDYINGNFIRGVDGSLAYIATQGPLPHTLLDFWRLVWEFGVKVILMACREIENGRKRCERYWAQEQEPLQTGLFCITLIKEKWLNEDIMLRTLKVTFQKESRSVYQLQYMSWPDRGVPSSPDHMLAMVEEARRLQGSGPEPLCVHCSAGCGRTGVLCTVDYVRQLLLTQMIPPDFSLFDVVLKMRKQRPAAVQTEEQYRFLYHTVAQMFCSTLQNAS
The experiment can be described thus: pNPP phosphatase assay. It is filed as biochemical. As to conditions: PTPN18 versus PTP1B, DMG buffer, 37 °C.

Experiment [3] concerns the target T1, PTPN18. The experiment can be described thus: PTPN18-catalyzed hydrolysis of pY-containing peptides. It counts as biochemical. As to conditions: for Kcat/Km of PTPN18: calculated; for Kcat/Km of PTPN18 / Kcat for PTPN18 catalysis: range over the three peptides, pH 6.5, 37 °C, 10 nM PTPN18. The method, boiled down: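 Peptide dephosphorylation by the phosphatase, read by two methods: tyrosine fluorescence gain (excitation 280 nm, emission 305 nm) and an end-point inorganic phosphate assay at 620 nm. Conditions were 37 °C in 50 mM 3,3-dimethylglutarate pH 6.5, 1 mM DTT, 1 mM EDTA, ionic strength 0.15 M. Reactions started with enzyme at 10 nM final. Kinetics came from nonlinear least-squares regression.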

Experiment [4] has as its system PTPN18 mutants V65A, V65I, P272M. As to the kind of experiment: Catalytic activity of PTPN18 pY+1 pocket mutants towards HER2 phospho-peptides. As to conditions: mutations V65A, V65I and P272M versus wild type. It is filed as biochemical, human. The method, boiled down: (§1)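 Recombinant PTPN18 (wild type or mutant) hydrolysing pY-containing peptides at 37 °C in 50 mM 3,3-dimethylglutarate, pH 6.5, 1 mM DTT, 1 mM EDTA, ionic strength 0.15 M. Reactions are started by adding enzyme to 10 nM final. Read-out is tyrosine fluorescence (ex 280/em 305 nm) or inorganic-phosphate end-point at 620 nm. Kinetics are fitted by nonlinear least-squares regression.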

Experiment [5] relates to PTPN18 mutants R198A, R198E. The experiment can be described thus: Catalytic activity of PTPN18 R198 mutants towards HER2 phospho-peptides. Conditions: R198 changed to Ala or Glu versus wild type. It counts as biochemical, human. The method, boiled down: as §1
The target in another experiment is T2, PTPN18 V65A (UniProt Q99952 1-460, V65A).
T2 sequence (looked up): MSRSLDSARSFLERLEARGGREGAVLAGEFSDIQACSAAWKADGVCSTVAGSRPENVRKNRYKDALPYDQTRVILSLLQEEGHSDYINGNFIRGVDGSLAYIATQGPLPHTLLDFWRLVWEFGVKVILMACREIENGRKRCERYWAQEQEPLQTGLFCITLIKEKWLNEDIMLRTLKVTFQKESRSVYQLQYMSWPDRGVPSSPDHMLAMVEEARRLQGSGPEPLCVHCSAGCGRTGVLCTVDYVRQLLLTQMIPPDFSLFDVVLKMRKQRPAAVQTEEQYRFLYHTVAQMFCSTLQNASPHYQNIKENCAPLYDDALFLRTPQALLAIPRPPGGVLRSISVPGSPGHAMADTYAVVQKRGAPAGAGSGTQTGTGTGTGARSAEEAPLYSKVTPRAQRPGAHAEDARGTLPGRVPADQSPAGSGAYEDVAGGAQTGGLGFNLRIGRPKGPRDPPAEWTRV
As to the kind of experiment: cell-based or functional assay.

For the next experiment, the target named is T3, PTPN18 P272M (UniProt Q99952 1-460, P272M).
T3 sequence (looked up): T2 sequence (looked up) with A65V, P272M
The experiment can be described thus: cell-based or functional assay.

The target of another experiment is T4, PTPN18 V65I (UniProt Q99952 1-460, V65I).
T4 sequence (looked up): T2 sequence (looked up) with A65I
The experiment can be described thus: cell-based or functional assay.

On to `CC(C)C[C@@H](C=O)NC(=O)[C@H](CC(C)C)NC(=O)[C@H](CC(C)C)NC(=O)OCc1ccccc1` [MG132] (Cbz-Leu-Leu-Leu-aldehyde), for which the “Effect on PTPN18-overexpression-promoted HER2 degradation” value in experiment [1] (HepG2 cells transfected with PTPN18, 5 μM MG-132 for 16 h) is reported as “almost abolished”. The “Endogenous HER2 expression level” value in experiment [1] (HepG2 cells, 5 μM MG-132 preincubated for 16 h) is given as “significantly increased”.

For the molecule `O=[N+]([O-])c1ccc(OP(=O)(O)O)cc1` [pNPP, para-nitrophenyl phosphate], the “Kcat/Km of PTPN18 lower than that of PTP1B” value on PTPN18 [2] is recorded as 2000 fold.

As for Ac-ENPE pY^1196 LTPQ-NH2 [HER2 pY^1196], at PTPN18 [3], the “Kcat/Km of PTPN18 relative to its Kcat/Km towards HER2 pY^1248” value is given as “approximately half”, the “Kcat/Km of PTPN18” value is 400000 to 800000 M⁻¹ s⁻¹ and the “Kcat for PTPN18 catalysis” value is 4 to 11.2 s⁻¹. In addition, the “Decrease of PTPN18 activity towards the peptide by mutation” value (from here on “Decrease … by mutation”) in experiment [4] is listed as above 2 fold.

In the case of Ac-ENPEpY^1248 LGLD-NH2 [HER2 pY^1248], on PTPN18 [3], the “Kcat/Km of PTPN18” value was 400000 to 800000 M⁻¹ s⁻¹ and the “Kcat for PTPN18 catalysis” value lay in the range of 4 to 11.2 s⁻¹. Moreover, the “Decrease … by mutation” value in experiment [4] is on record as above 2 fold. In addition, the “Decrease … by mutation” value in experiment [5] is listed as 2-3 fold.

Consider “HER2 pY^1221pY^1222: HER2 doubly phosphorylated Y1221/Y1222 site phospho-peptide (FDNL[pY][pY]WDQD)”, for which the “PTPN18 activity towards the peptide (in words)” value with PTPN18 [3] is reported as “very weak activity”.

In the case of PLQRpY^1112 SEDP [HER2 pY^1112], at PTPN18 [3], the “Kcat/Km of PTPN18” value was 400000 to 800000 M⁻¹ s⁻¹ and the “Kcat for PTPN18 catalysis” value lay in the range of 4 to 11.2 s⁻¹. Moreover, in experiment [5], the “Decrease … by mutation” value was 2-3 fold.

B1: HER2 pY1196 phospho-peptide (Ac-ENPEpY1196LTPQ-NH2) (peptide)
peptide: Ac-ENPE[pY]LTPQ-NH2
SMILES: CC(=O)N[C@@H](CCC(=O)O)C(=O)N[C@@H](CC(N)=O)C(=O)N1CCC[C@H]1C(=O)N[C@@H](CCC(=O)O)C(=O)N[C@@H](Cc1ccc(OP(=O)(O)O)cc1)C(=O)N[C@@H](CC(C)C)C(=O)N[C@H](C(=O)N1CCC[C@H]1C(=O)N[C@@H](CCC(N)=O)C(N)=O)[C@@H](C)O
As for B1, the “decrease of PTPN18 activity towards the peptide (Figure 6B)” value with PTPN18 V65A, with PTPN18 P272M and with PTPN18 V65I was above 2 fold in each case.

B2: HER2 pY1248 phospho-peptide (Ac-ENPEpY1248LGLD-NH2) (peptide)
peptide: Ac-ENPE[pY]LGLD-NH2
SMILES: CC(=O)N[C@@H](CCC(=O)O)C(=O)N[C@@H](CC(N)=O)C(=O)N1CCC[C@H]1C(=O)N[C@@H](CCC(=O)O)C(=O)N[C@@H](Cc1ccc(OP(=O)(O)O)cc1)C(=O)N[C@@H](CC(C)C)C(=O)NCC(=O)N[C@@H](CC(C)C)C(=O)N[C@@H](CC(=O)O)C(N)=O
B2: the “decrease of PTPN18 activity towards the peptide (Figure 6B)” value in the experiment with PTPN18 V65A, with PTPN18 P272M and with PTPN18 V65I was above 2 fold throughout.

These data come from PMC4152746 (Cell Research, 2014).
